Data from ChEMBL document CHEMBL4033712, “Synthesis and biological evaluation of new C-12(α/β)-(N-) sulfamoyl-phenylamino-14-deoxy-andrographolide derivatives as potent anti-cancer agents” (Bioorg Med Chem Lett, 2017).

Columns and labels:
Type in all cases: functional
CCRF-CEM = experiment: Anticancer activity against human CCRF-CEM cells assessed as cell growth at 10 uM after 48 hrs by sulforhodamine B assay relative to control; conditions: read-out: Activity
Outline: (§1)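 Single-dose NCI-60 panel screen: compound added at 10 µM and the culture incubated 48 h. The end point was read by protein staining with sulforhodamine B. The value is percent growth of treated cells relative to untreated control cells, reported as a mean graph across the panel.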

K562 = experiment: Anticancer activity against human K562 cells assessed as cell growth at 10 uM after 48 hrs by sulforhodamine B assay relative to control; conditions: K562, 48 h, read-out: Activity; outline: as §1
MOLT-4 = experiment: Anticancer activity against human MOLT4 cells assessed as cell growth at 10 uM after 48 hrs by sulforhodamine B assay relative to control; conditions: MOLT-4, 48 h, read-out: Activity; outline: as §1
SR = experiment: Anticancer activity against human SR cells assessed as cell growth at 10 uM after 48 hrs by sulforhodamine B assay relative to control; conditions: read-out: Activity
Outline: (§2)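 NCI-60 single-dose screen: compound added at 10 µM, cultures incubated 48 h. End point by sulforhodamine B protein-binding dye. Value reported as percent growth of treated cells relative to untreated control cells.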

A549 = experiment: Anticancer activity against human A549/ATCC cells assessed as cell growth at 10 uM after 48 hrs by sulforhodamine B assay relative to control; conditions: A549, 48 h, read-out: Activity; outline: as §1
EKVX = experiment: Anticancer activity against human EKVX cells assessed as cell growth at 10 uM after 48 hrs by sulforhodamine B assay relative to control; conditions: read-out: Activity; outline: as §1
NCI-H23 = experiment: Anticancer activity against human NCI-H23 cells assessed as cell growth at 10 uM after 48 hrs by sulforhodamine B assay relative to control; conditions: NCI-H23, 48 h, read-out: Activity; outline: as §1
NCI-H322M = experiment: Anticancer activity against human NCI-H322M cells assessed as cell growth at 10 uM after 48 hrs by sulforhodamine B assay relative to control; conditions: read-out: Activity; outline: as §1
HCC 2998 = experiment: Anticancer activity against human HCC2998 cells assessed as cell growth at 10 uM after 48 hrs by sulforhodamine B assay relative to control; conditions: HCC 2998, 48 h, read-out: Activity; outline: as §1
HCT-15 = experiment: Anticancer activity against human HCT15 cells assessed as cell growth at 10 uM after 48 hrs by sulforhodamine B assay relative to control; conditions: HCT-15, 48 h, read-out: Activity; outline: as §1
KM12 = experiment: Anticancer activity against human KM12 cells assessed as cell growth at 10 uM after 48 hrs by sulforhodamine B assay relative to control; conditions: KM12, 48 h, read-out: Activity; outline: as §1
SW-620 = experiment: Anticancer activity against human SW620 cells assessed as cell growth at 10 uM after 48 hrs by sulforhodamine B assay relative to control; conditions: SW-620, 48 h, read-out: Activity; outline: as §2
SF-268 = experiment: Anticancer activity against human SF268 cells assessed as cell growth at 10 uM after 48 hrs by sulforhodamine B assay relative to control; conditions: SF-268, 48 h, read-out: Activity; outline: as §1
SF-295 = experiment: Anticancer activity against human SF295 cells assessed as cell growth at 10 uM after 48 hrs by sulforhodamine B assay relative to control; conditions: SF-295, 48 h, read-out: Activity; outline: as §1
SNB-75 = experiment: Anticancer activity against human SNB75 cells assessed as cell growth at 10 uM after 48 hrs by sulforhodamine B assay relative to control; conditions: SNB-75, 48 h, read-out: Activity; outline: as §2
U-251 = experiment: Anticancer activity against human U251 cells assessed as cell growth at 10 uM after 48 hrs by sulforhodamine B assay relative to control; conditions: U-251, 48 h, read-out: Activity; outline: as §2
LOX IMVI = experiment: Anticancer activity against human LOXIMVI cells assessed as cell growth at 10 uM after 48 hrs by sulforhodamine B assay relative to control; conditions: read-out: Activity; outline: as §1
SK-MEL-2 = experiment: Anticancer activity against human SK-MEL-2 cells assessed as cell growth at 10 uM after 48 hrs by sulforhodamine B assay relative to control; conditions: SK-MEL-2, 48 h, read-out: Activity; outline: as §1
SK-MEL-28 = experiment: Anticancer activity against human SK-MEL-28 cells assessed as cell growth at 10 uM after 48 hrs by sulforhodamine B assay relative to control; conditions: SK-MEL-28, 48 h, read-out: Activity; outline: as §1
OVCAR-4 = experiment: Anticancer activity against human OVCAR4 cells assessed as cell growth at 10 uM after 48 hrs by sulforhodamine B assay relative to control; conditions: OVCAR-4, 48 h, read-out: Activity; outline: as §1
OVCAR-5 = experiment: Anticancer activity against human OVCAR5 cells assessed as cell growth at 10 uM after 48 hrs by sulforhodamine B assay relative to control; conditions: OVCAR-5, 48 h, read-out: Activity; outline: as §1
SK-OV-3 = experiment: Anticancer activity against human SKOV3 cells assessed as cell growth at 10 uM after 48 hrs by sulforhodamine B assay relative to control; conditions: SK-OV-3, 48 h, read-out: Activity; outline: as §1
786-0 = experiment: Anticancer activity against human 786-0 cells assessed as cell growth at 10 uM after 48 hrs by sulforhodamine B assay relative to control; conditions: 786-0, 48 h, read-out: Activity; outline: as §1
CAKI-1 = experiment: Anticancer activity against human Caki1 cells assessed as cell growth at 10 uM after 48 hrs by sulforhodamine B assay relative to control; conditions: CAKI-1, 48 h, read-out: Activity; outline: as §1
SN12C = experiment: Anticancer activity against human SN12C cells assessed as cell growth at 10 uM after 48 hrs by sulforhodamine B assay relative to control; conditions: read-out: Activity; outline: as §1
UO-31 = experiment: Anticancer activity against human UO31 cells assessed as cell growth at 10 uM after 48 hrs by sulforhodamine B assay relative to control; conditions: UO-31, 48 h, read-out: Activity; outline: as §2
PC-3 = experiment: Anticancer activity against human PC3 cells assessed as cell growth at 10 uM after 48 hrs by sulforhodamine B assay relative to control; conditions: PC-3, 48 h, read-out: Activity; outline: as §1
MCF7 = experiment: Anticancer activity against human MCF7 cells assessed as cell growth at 10 uM after 48 hrs by sulforhodamine B assay relative to control; conditions: MCF7, 48 h, read-out: Activity; outline: as §1
MDA-MB-231 = experiment: Anticancer activity against human MDA-MB-231 cells assessed as cell growth at 10 uM after 48 hrs by sulforhodamine B assay relative to control; conditions: MDA-MB-231, 48 h, read-out: Activity; outline: as §1
Hs-578T = experiment: Anticancer activity against human Hs 578T cells assessed as cell growth at 10 uM after 48 hrs by sulforhodamine B assay relative to control; conditions: read-out: Activity; outline: as §1
BT-549 = experiment: Anticancer activity against human BT549 cells assessed as cell growth at 10 uM after 48 hrs by sulforhodamine B assay relative to control; conditions: BT-549, 48 h, read-out: Activity; outline: as §1
MDA-MB-468 = experiment: Anticancer activity against human MDA-MB-468 cells assessed as cell growth at 10 uM after 48 hrs by sulforhodamine B assay relative to control; conditions: MDA-MB-468, 48 h, read-out: Activity; outline: as §1

`C=C1CC[C@@H]2[C@](C)(COC(C)=O)[C@H](OC(C)=O)CC[C@@]2(C)[C@H]1CC(Nc1ccc(S(=O)(=O)Nc2nccc(C)n2)cc1)C1=CCOC1=O` (some centres not stated) was tested, and the growth at 10 µM (CCRF-CEM) was -19.2%, the growth at 10 µM (K562) was 3.62% and the growth at 10 µM (MOLT-4) was -1.85%. For the same molecule, the growth at 10 µM (SR) was 0.79%, the growth at 10 µM (A549) was 63.4% and the growth at 10 µM (EKVX) was 79.2%. It also gave a growth at 10 µM (NCI-H23) of 48.4%, a growth at 10 µM (NCI-H322M) of 64.8% and a growth at 10 µM (HCC 2998) of 68.2%. For the same molecule, the growth at 10 µM (HCT-15) was -42%, the growth at 10 µM (KM12) was 13.2% and the growth at 10 µM (SW-620) was -49.6%. The growth at 10 µM (SF-268) was 43.2%, the growth at 10 µM (SF-295) was 78.7% and the growth at 10 µM (SNB-75) was 9.66%. It also gave a growth at 10 µM (U-251) of 14.6%, a growth at 10 µM (LOX IMVI) of -72.9% and a growth at 10 µM (SK-MEL-2) of 40.1%. It also gave a growth at 10 µM (SK-MEL-28) of -7.05%, a growth at 10 µM (OVCAR-4) of 32.3% and a growth at 10 µM (OVCAR-5) of 26.9%. For the same molecule, the growth at 10 µM (SK-OV-3) was 101%, the growth at 10 µM (786-0) was 32.5% and the growth at 10 µM (CAKI-1) was 61.4%. The growth at 10 µM (SN12C) was 25.1%, the growth at 10 µM (UO-31) was 33.4% and the growth at 10 µM (PC-3) was 41.5%. It also gave a growth at 10 µM (MCF7) of 0.14%, a growth at 10 µM (MDA-MB-231) of 13.3% and a growth at 10 µM (Hs-578T) of 68.6%. For the same molecule, the growth at 10 µM (BT-549) was -2.66% and the growth at 10 µM (MDA-MB-468) was -45.8%.
